Results on 41 molecules are retold here after ChEMBL document CHEMBL1130128, “Antipsoriatic anthrones with modulated redox properties. 4. Synthesis and biological activity of novel 9,10-dihydro-1,8-dihydroxy-9-oxo-2-anthracenecarboxylic and -hydroxamic acids” (J Med Chem, 1997).

Test [1] relates to HaCaT. The test is described as follows: Antiproliferative activity (AA) against HaCaT keratinocytes. Format: functional, cell-based. Particulars: Homo sapiens.
Test [2] addresses T1, Arachidonate 5-lipoxygenase (Bos taurus, UniProt Q9BEG3).
T1 sequence (Q9BEG3 whole entry): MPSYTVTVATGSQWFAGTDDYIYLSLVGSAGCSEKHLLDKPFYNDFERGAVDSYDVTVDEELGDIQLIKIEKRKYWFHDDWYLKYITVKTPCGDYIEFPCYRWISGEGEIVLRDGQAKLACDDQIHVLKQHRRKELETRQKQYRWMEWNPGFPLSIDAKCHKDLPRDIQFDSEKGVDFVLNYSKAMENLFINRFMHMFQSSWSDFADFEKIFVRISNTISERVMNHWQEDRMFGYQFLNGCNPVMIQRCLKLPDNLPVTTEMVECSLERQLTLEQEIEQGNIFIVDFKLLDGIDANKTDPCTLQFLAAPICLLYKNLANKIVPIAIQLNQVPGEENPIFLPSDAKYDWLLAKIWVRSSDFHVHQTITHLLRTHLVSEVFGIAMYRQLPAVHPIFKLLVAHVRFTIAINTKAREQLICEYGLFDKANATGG
The test is described as follows: 5-LO inhibitory activity, measured by production of 5-hydroxyeicosatetraenoic acid (5-HETE) and leukotriene B4 (LTB4) in bovine polymorphonuclear leukocytes. It counts as functional, cell-based.

Test [3] is described as follows: Antioxidant activity, measuring Deoxyribose degradation (DD) as a measure of hydroxyl radical formation. The gist of the method: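 Deoxyribose assay: 2-deoxy-D-ribose incubated with 75 μM test compound; hydroxyl-radical generation read as malondialdehyde release, expressed as μmol MDA/mmol deoxyribose; compared with control.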
Test [4] deals with HaCaT. Nature of the test: Cytotoxicity of LDH release in HaCaT cells. The arrangement: unit: mU. It counts as functional, Homo sapiens. The procedure, abridged:
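HaCaT cells treated with 2 μM test compound; plasma membrane damage measured as lactate dehydrogenase activity released into culture medium, in mU; N = 3; compared with vehicle control.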
(In general: LDH in the medium is a marker of cell lysis.)

As for `COC(=O)CCCc1ccc2c(c1O)C(=O)c1c(O)cccc1C2`, the IC50 is 1.1 µM in the test with HaCaT [1] and over 30 µM in test [2]. In test [3], the DD was found to be 0.33 µmol/mmol.

As for `CN(O)C(=O)CCc1ccc2c(c1O)C(=O)c1c(O)cccc1C2`, the LDH with HaCaT [4] worked out at 135 MU. In test [3], the DD is 0.92 µmol/mmol.

For `COC(=O)CCCCCc1ccc2c(c1O)C(=O)c1c(O)cccc1C2`, the concentration for half-maximal inhibition (IC50) in the test on HaCaT [1] is 1.6 µM; in test [2], over 30 µM. Besides, the LDH with HaCaT [4] is recorded as 142 MU.

As for `COC(=O)CCCCc1ccc2c(c1O)C(=O)c1c(O)cccc1C2`, the IC50 in the test on HaCaT [1] is 1.8 µM; in test [2] it was over 30 µM. In the test on HaCaT [4], the LDH came to 146 MU. In test [3], this molecule came in with a DD of 0.62 µmol/mmol.

In the case of `CC(C(=O)O)c1ccc2c(c1O)C(=O)c1c(O)cccc1C2` (stereo unspecified), the IC50 with HaCaT [1] is over 5 µM; in test [2], 17 µM.

`O=C1c2c(O)cccc2Cc2cccc(O)c21` [ANTHRALIN] had an IC50 in the test on HaCaT [1] of 0.6 µM. Further, in the test with HaCaT [4], the LDH came to 294 MU. In addition, in test [3], the DD was 2.89 µmol/mmol.

As for `CN(O)C(=O)CCCCCc1ccc2c(c1O)C(=O)c1c(O)cccc1C2`, the figures for the IC50 (in the test on HaCaT [1]; in test [2]) were 0.7 µM and 0.4 µM, respectively.

Turning to `COC(=O)c1ccc(C(=O)c2ccc3c(c2O)C(=O)c2c(O)cccc2C3)cc1`, the values for the IC50 (in the test with HaCaT [1]; in test [2]) were 1.8 µM and over 30 µM, respectively.

For `O=C(CCCc1ccc2c(c1O)C(=O)c1c(O)cccc1C2)NO`, the IC50 in the test on HaCaT [1] is 1.5 µM; in test [2] it was 3 µM. Moreover, the DD in test [3] stood at 1.46 µmol/mmol.

In test [3], `O=C(O)c1ccc(Cc2ccc3c(c2O)C(=O)c2c(O)cccc2C3)cc1` registered a DD of under 0.15 µmol/mmol.

Take `COC(=O)CCc1ccc2c(c1O)C(=O)c1c(O)cccc1C2`: the IC50 in the test on HaCaT [1] is 0.8 µM; in test [2], over 30 µM.

In the case of `CN(O)C(=O)c1ccc(C(=O)c2ccc3c(c2O)C(=O)c2c(O)cccc2C3)cc1`, the results for the IC50 (in the test on HaCaT [1]; in test [2]) were 1.8 µM and 4 µM, respectively. The molecule further displayed a DD in test [3] of 0.92 µmol/mmol.

For the molecule `O=C1c2c(O)cccc2Cc2ccc(C(Cc3ccccc3)C(=O)NO)c(O)c21` (stereo unspecified), the IC50 in the test on HaCaT [1] turned out to be 1.5 µM; in test [2] it was 4 µM. Further, in test [3], the DD was determined as 1.04 µmol/mmol.

As for `O=C(NO)c1ccc(Cc2ccc3c(c2O)C(=O)c2c(O)cccc2C3)cc1`, the IC50 in the test with HaCaT [1] worked out at 1.1 µM; in test [2] it was 5 µM.

For the molecule `O=C(Cc1ccc2c(c1O)C(=O)c1c(O)cccc1C2)NO`, the values for the IC50 (with HaCaT [1]; in test [2]) were 1.8 µM and 6 µM, respectively. In test [3], the DD amounted to 1.89 µmol/mmol.

In the case of `O=C(O)c1ccc(C(=O)c2ccc3c(c2O)C(=O)c2c(O)cccc2C3)cc1`, the IC50 with HaCaT [1] is over 5 µM; in test [2] it was 2 µM. The molecule further showed a DD in test [3] of 1.34 µmol/mmol.

With `O=C(O)CCCCCc1ccc2c(c1O)C(=O)c1c(O)cccc1C2`, the IC50 in the test with HaCaT [1] is over 5 µM; in test [2] it was 10 µM. Besides, the DD in test [3] came to 2.29 µmol/mmol.

As for `O=C(O)CCCCc1ccc2c(c1O)C(=O)c1c(O)cccc1C2`, the IC50 with HaCaT [1] was over 5 µM; in test [2], 13 µM. The molecule also had a DD in test [3] of 2.62 µmol/mmol.

In the case of `CC(C)C(C(=O)N(C)O)c1ccc2c(c1O)C(=O)c1c(O)cccc1C2` (stereo unspecified), the values for the IC50 (in the test on HaCaT [1]; in test [2]) were 1.5 µM and 5 µM, respectively. Besides, the LDH in the test on HaCaT [4] was 135 MU. For the same molecule, in test [3], the DD was determined as 0.86 µmol/mmol.

For the molecule `CN(O)C(=O)Cc1ccc2c(c1O)C(=O)c1c(O)cccc1C2`, the IC50 was determined as 0.8 µM in the test on HaCaT [1] and 1 µM in test [2]. The molecule further yielded an LDH in the test with HaCaT [4] of 150 MU. Moreover, in test [3], the DD was 1.67 µmol/mmol.

On to `COC(=O)Cc1ccc2c(c1O)C(=O)c1c(O)cccc1C2`, for which the IC50 is 0.5 µM in the test on HaCaT [1] and over 30 µM in test [2].

On to `COC(=O)C(CCc1ccccc1)c1ccc2c(c1O)C(=O)c1c(O)cccc1C2` (stereo unspecified), for which the figures for the IC50 (with HaCaT [1]; in test [2]) were 1.3 µM and over 30 µM, respectively. The LDH with HaCaT [4] is 142 MU. The molecule also yielded a DD in test [3] of 0.28 µmol/mmol.

The molecule `CN(O)C(=O)CCCc1ccc2c(c1O)C(=O)c1c(O)cccc1C2` had an LDH in the test with HaCaT [4] of 181 MU. Also, the DD in test [3] was 1.5 µmol/mmol.

Take `O=C1c2c(O)cccc2Cc2ccc(C(CCc3ccccc3)C(=O)O)c(O)c21` (stereo unspecified): the IC50 in the test with HaCaT [1] was over 5 µM; in test [2] it was 2 µM. In the test with HaCaT [4], this molecule gave an LDH of 142 MU. Moreover, the DD in test [3] was 2.47 µmol/mmol.

With `O=C(CCc1ccc2c(c1O)C(=O)c1c(O)cccc1C2)NO`, the figures for the IC50 (in the test on HaCaT [1]; in test [2]) were 1.3 µM and 4 µM, respectively. Further, in test [3], the DD was 1.67 µmol/mmol.

In the test with HaCaT [1], `CC(C(=O)NO)c1ccc2c(c1O)C(=O)c1c(O)cccc1C2` (stereo unspecified) came in with an IC50 of 2 µM. In addition, the DD in test [3] was found to be 1.3 µmol/mmol.

For the molecule `CC(C)C(C(=O)NO)c1ccc2c(c1O)C(=O)c1c(O)cccc1C2` (stereo unspecified), the IC50 in the test on HaCaT [1] came to 1.5 µM; in test [2], 6 µM. The same molecule came in with an LDH in the test on HaCaT [4] of 192 MU. The same molecule came in with a DD in test [3] of 1.66 µmol/mmol.

`O=C(O)Cc1ccc2c(c1O)C(=O)c1c(O)cccc1C2`: the IC50 with HaCaT [1] was over 5 µM; in test [2], 22 µM. In test [3], the DD is 3.74 µmol/mmol.

With `CC(C)C(C(=O)O)c1ccc2c(c1O)C(=O)c1c(O)cccc1C2` (stereo unspecified), the IC50 in the test on HaCaT [1] is over 5 µM. The same molecule yielded an LDH in the test with HaCaT [4] of 128 MU. This molecule had a DD in test [3] of 3.58 µmol/mmol.

As for `COC(=O)c1ccc(Cc2ccc3c(c2O)C(=O)c2c(O)cccc2C3)cc1`, in test [2], the IC50 was over 30 µM. Also, in test [3], the DD was under 0.15 µmol/mmol.

Regarding `COC(=O)C(c1ccc2c(c1O)C(=O)c1c(O)cccc1C2)C(C)C` (stereo unspecified), the IC50 in the test on HaCaT [1] was 1.5 µM; in test [2], over 30 µM. Further, the DD in test [3] amounted to 0.54 µmol/mmol.

On to `COC(=O)C(C)c1ccc2c(c1O)C(=O)c1c(O)cccc1C2` (stereo unspecified), for which the results for the IC50 (with HaCaT [1]; in test [2]) were 0.8 µM and over 30 µM, respectively.

On to `O=C(CCCCc1ccc2c(c1O)C(=O)c1c(O)cccc1C2)NO`, for which the IC50 (in the test with HaCaT [1]; in test [2]) was 2 µM each time. In the test on HaCaT [4], this molecule came in with an LDH of 135 MU. For the same molecule, in test [3], the DD came to 1.38 µmol/mmol.

Regarding `CCCCOc1ccc(CC(=O)NO)cc1` [BUFEXAMAC], the IC50 in the test on HaCaT [1] was over 5 µM; in test [2] it was 35 µM. The molecule also showed an LDH in the test on HaCaT [4] of 135 MU.

`O=C(O)CCc1ccc2c(c1O)C(=O)c1c(O)cccc1C2`: the figures for the IC50 (in the test on HaCaT [1]; in test [2]) were over 5 µM and 19 µM, respectively. For the same molecule, in test [3], the DD came out at 2.67 µmol/mmol.

As to `CN(O)C(=O)C(Cc1ccccc1)c1ccc2c(c1O)C(=O)c1c(O)cccc1C2` (stereo unspecified), the IC50 was determined as 0.9 µM with HaCaT [1] and 5 µM in test [2]. The molecule further had a DD in test [3] of 1.68 µmol/mmol.

For the molecule `CC(C(=O)N(C)O)c1ccc2c(c1O)C(=O)c1c(O)cccc1C2` (stereo unspecified), the IC50 came to 1.5 µM in the test with HaCaT [1] and 6 µM in test [2]. The molecule also showed an LDH in the test on HaCaT [4] of 142 MU. The same molecule displayed a DD in test [3] of 1.57 µmol/mmol.

Take `O=C(O)CCCc1ccc2c(c1O)C(=O)c1c(O)cccc1C2`: the IC50 with HaCaT [1] is over 5 µM; in test [2], 18 µM. Moreover, the DD in test [3] turned out to be 2.61 µmol/mmol.

In the case of `COC(=O)C(Cc1ccccc1)c1ccc2c(c1O)C(=O)c1c(O)cccc1C2` (stereo unspecified), the IC50 was 1.8 µM in the test with HaCaT [1] and over 30 µM in test [2]. In test [3], this molecule registered a DD of under 0.15 µmol/mmol.

In the test with HaCaT [4], `CN(O)C(=O)CCCCc1ccc2c(c1O)C(=O)c1c(O)cccc1C2` gave an LDH of 124 MU. Also, the DD in test [3] is 1.36 µmol/mmol.

`O=C1c2c(O)cccc2Cc2ccc(C(Cc3ccccc3)C(=O)O)c(O)c21` (stereo unspecified) had an IC50 in the test on HaCaT [1] of over 5 µM. In test [3], this molecule registered a DD of 3.25 µmol/mmol.

The term IC50 denotes the point on the concentration scale where inhibition reaches its midpoint.
